Series [1] addresses T1, Cytochrome P450 2D6 (Homo sapiens, UniProt P10635). In words: Activity of human CYP2D6 expressed in microsomes isolated from baculovirus infected insect cell assessed as enzyme-mediated 2-mercapto-3-(4-((6-methoxy-1-methyl-1H-benzo[d]imidazol-2-yl)methoxy)phenyl)propanoic acid formation at 20 uM after 2 hrs by radio-HPLC/LC-MS/MS analysis in presence of NADPH-generating system. The class given is ADME. An outline of the steps:
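Baculovirus-insect-cell microsomes expressing the human CYP (1 mg/ml protein) were incubated with [14C]rivoglitazone (20 μM) in 50 mM potassium phosphate (pH 7.4) or 100 mM Tris-HCl (pH 7.5) with an NADPH-generating system (2 mM NADP+, 20 mM glucose 6-phosphate, 2 units/ml G6PDH, 10 mM MgCl2) for 2 h at 37°C. Insect-cell control supersomes served as the control. Reactions were stopped with acetonitrile, and the concentrated supernatants were analysed by radio-HPLC, LC-MS and LC-MS/MS.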

Series [2] in a line: Drug metabolism in rat hepatocytes assessed as formation of 3-(4-((6-methoxy-1-methyl-1H-benzo[d]imidazol-2-yl)methoxy)phenyl)-2-(methylthio)propanoic acid at 30 uM after 3 hrs by radio-HPLC/LC-MS/MS analysis in presence of NADPH-generating system/SAM and UDPGA/SAM. The class given is ADME, cell-based, Hepatocyte.
Series [3] is described as follows: Drug metabolism in monkey hepatocytes assessed as formation of 2-mercapto-3-(4-((6-methoxy-1-methyl-1H-benzo[d]imidazol-2-yl)methoxy)phenyl)propanoic acid at 30 uM after 3 hrs by radio-HPLC/LC-MS/MS analysis in presence of UDPGA, UDPGA/SAM and NADPH-generating system. To be noted: cynomolgus monkey.
In series [4] the target is T2, UDP-glucuronosyltransferase 1A7 (Homo sapiens, UniProt Q9HAW7).
T2 sequence (Q9HAW7 whole entry): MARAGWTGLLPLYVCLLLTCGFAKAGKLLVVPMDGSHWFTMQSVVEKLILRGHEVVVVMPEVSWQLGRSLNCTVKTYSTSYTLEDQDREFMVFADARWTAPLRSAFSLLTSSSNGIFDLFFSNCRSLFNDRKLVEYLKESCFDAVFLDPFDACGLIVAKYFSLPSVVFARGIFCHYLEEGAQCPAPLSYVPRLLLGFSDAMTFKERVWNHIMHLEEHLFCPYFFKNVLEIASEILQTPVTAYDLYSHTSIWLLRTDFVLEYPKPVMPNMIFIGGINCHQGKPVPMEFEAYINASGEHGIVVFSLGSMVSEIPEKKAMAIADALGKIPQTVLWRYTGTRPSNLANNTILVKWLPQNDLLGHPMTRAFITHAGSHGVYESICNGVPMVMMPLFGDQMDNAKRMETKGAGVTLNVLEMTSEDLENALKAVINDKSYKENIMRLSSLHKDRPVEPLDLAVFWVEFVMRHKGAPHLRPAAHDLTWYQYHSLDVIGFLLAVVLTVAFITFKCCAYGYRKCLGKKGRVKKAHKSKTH
In words: Activity of human UGT1A7 expressed in microsomes isolated from baculovirus infected insect cell assessed as enzyme-mediated (2S,3S,4S,5R,6R)-6-((1-carboxy-2-(4-((6-methoxy-1-methyl-1H-benzo[d]imidazol-2-yl)methoxy)phenyl)ethylthio)carbonylamino)-3,4,5-trihydroxytetrahydro-2H-pyran-2-carboxylic acid formation at 20 uM after 4 hrs by radio-HPLC/LC-MS/MS analysis in presence of UDPGA. The class given is ADME.

Series [5] deals with Cytochrome P450 3A5 (Homo sapiens, UniProt P20815). In words: Activity of human CYP3A5 expressed in microsomes isolated from baculovirus infected insect cell assessed as enzyme-mediated 2-mercapto-3-(4-((6-methoxy-1-methyl-1H-benzo[d]imidazol-2-yl)methoxy)phenyl)propanoic acid formation at 20 uM after 2 hrs by radio-HPLC/LC-MS/MS analysis in presence of NADPH-generating system. The class given is ADME. In outline: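 cDNA-expressed human CYP3A5 in baculovirus-insect-cell microsomes (1 mg/ml protein) was incubated with [¹⁴C]rivoglitazone (20 μM) in 50 mM potassium phosphate (pH 7.4) or 100 mM Tris-HCl (pH 7.5). NADPH-generating system: 2 mM NADP⁺, 20 mM glucose 6-phosphate, 2 units/ml G6PDH, 10 mM MgCl₂. Incubation ran 2 h at 37°C with shaking; insect-cell control supersomes served as control. Acetonitrile stop, supernatant concentrated, then radio-HPLC, LC-MS and LC-MS/MS.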
Cytochrome P450 3A5, sequence (P20815 whole entry): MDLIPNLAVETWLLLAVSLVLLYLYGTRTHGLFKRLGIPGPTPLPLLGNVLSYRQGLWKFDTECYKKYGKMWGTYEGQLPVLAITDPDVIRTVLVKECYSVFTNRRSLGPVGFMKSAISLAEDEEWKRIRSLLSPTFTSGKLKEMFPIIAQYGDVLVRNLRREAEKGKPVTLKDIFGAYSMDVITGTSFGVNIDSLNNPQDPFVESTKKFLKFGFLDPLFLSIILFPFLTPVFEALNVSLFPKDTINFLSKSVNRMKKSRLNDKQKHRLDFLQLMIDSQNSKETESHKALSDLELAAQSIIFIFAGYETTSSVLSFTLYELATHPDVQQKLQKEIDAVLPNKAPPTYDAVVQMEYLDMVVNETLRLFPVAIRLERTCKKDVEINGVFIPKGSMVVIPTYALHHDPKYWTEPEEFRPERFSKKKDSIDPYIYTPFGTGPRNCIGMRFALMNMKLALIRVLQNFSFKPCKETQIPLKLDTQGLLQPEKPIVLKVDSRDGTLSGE

Series [6] has as its target T1, Cytochrome P450 2D6. In words: Activity of human CYP2D6 expressed in microsomes isolated from baculovirus infected insect cell assessed as enzyme-mediated 5-(4-((6-methoxy-1H-benzo[d]imidazol-2-yl)methoxy)benzyl)thiazolidine-2,4-dione formation at 20 uM after 2 hrs by radio-HPLC/LC-MS/MS analysis in presence of NADPH-generating system and NADPH-generating system/SAM. The class given is ADME.

The subject of series [7] is Liver microsome. In words: Drug metabolism in human liver microsomes assessed as formation of 2-((4-((2,4-dioxothiazolidin-5-yl)methyl)phenoxy)methyl)-1-methyl-1H-benzo[d]imidazol-6-yl hydrogen sulfate at 20 uM by radio-HPLC/LC-MS/MS analysis. The class given is ADME.
Series [8] concerns the target T3, Cytochrome P450 2C8 (Homo sapiens, UniProt P10632).
T3 sequence (P10632 whole entry): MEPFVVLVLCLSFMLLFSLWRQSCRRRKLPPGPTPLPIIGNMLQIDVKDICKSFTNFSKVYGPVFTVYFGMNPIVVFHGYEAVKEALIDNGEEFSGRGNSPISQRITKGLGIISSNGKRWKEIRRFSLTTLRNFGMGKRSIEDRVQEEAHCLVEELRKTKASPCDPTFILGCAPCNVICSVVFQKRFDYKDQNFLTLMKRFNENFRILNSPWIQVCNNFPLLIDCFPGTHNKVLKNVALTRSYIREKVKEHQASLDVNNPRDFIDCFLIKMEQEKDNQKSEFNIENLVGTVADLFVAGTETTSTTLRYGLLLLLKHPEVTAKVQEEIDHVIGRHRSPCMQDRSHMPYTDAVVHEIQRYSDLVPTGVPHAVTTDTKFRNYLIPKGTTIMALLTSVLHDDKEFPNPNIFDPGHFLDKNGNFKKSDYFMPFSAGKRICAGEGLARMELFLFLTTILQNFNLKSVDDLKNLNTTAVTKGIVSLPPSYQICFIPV
In words: Activity of human CYP2C8 expressed in microsomes isolated from baculovirus infected insect cell assessed as enzyme-mediated 2-amino-3-((1-carboxy-2-(4-((6-methoxy-1-methyl-1H-benzo[d]imidazol-2-yl)methoxy)phenyl)ethyl)disulfanyl)propanoic acid formation at 20 uM after 2 hrs by radio-HPLC/LC-MS/MS analysis. The format is ADME. In outline: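 Baculovirus/insect-cell microsomes expressing single human CYPs, 1 mg/ml protein, with 50 mM potassium phosphate (pH 7.4) or 100 mM Tris-HCl (pH 7.5). NADPH-generating system: 2 mM NADP⁺, 20 mM glucose 6-phosphate, 2 units/ml G6PDH, 10 mM MgCl₂. [¹⁴C]rivoglitazone at 20 μM, 2 h at 37°C with shaking. Control used insect-cell control supersomes. Stopped with acetonitrile; supernatant concentrated under nitrogen; metabolites analysed by radio-HPLC, LC-MS and LC-MS/MS.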

T1 sequence (P10635 whole entry): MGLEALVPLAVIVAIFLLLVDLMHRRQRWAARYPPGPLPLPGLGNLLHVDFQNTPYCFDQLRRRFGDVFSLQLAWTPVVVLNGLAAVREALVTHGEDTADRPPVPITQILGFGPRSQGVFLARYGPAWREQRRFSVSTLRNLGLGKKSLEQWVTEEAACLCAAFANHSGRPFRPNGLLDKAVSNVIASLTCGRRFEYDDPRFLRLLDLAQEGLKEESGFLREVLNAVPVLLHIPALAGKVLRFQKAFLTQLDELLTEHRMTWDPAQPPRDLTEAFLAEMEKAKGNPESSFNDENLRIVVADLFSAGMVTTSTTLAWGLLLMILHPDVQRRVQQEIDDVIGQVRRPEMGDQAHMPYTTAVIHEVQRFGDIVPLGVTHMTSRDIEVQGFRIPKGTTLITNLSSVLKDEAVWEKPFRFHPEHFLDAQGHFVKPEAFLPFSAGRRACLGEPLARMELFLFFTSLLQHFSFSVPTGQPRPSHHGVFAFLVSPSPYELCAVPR

As to `COc1ccc2nc(COc3ccc(C[14CH]4SC(=O)NC4=O)cc3)n(C)c2c1.Cl` (racemic), the Drug metabolism entry in series [1] is recorded as “metabolite_detected”; in series [2], “metabolite_not_detected”; in series [3], “metabolite_not_detected”; in series [4], “metabolite_not_detected”; in series [5] it was “metabolite_detected”; in series [6], “metabolite_detected”. Moreover, the Drug metabolism entry in series [7] and in series [8] was “metabolite_not_detected” in each case.
